Screening data deposited in PubChem by several laboratories.
T cell modulator: modulators of CD8 T cell-vesicle binding, primary screen, mouse 2C CD8+ T cells, flow cytometry; response (vesicle binding), % at 7 µM; 2C CD8+ T cell-vesicle binding; stronger effect = lower value; hit rate 0.068% among 330,000; AID 2052, 2009;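 active = response, share of CD8 T cells binding vesicles, and their 90th percentile fluorescence all below set limits, cut at about 80% in these data, passing the limit was not always enough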;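 note: values below 100% mean blocked vesicle binding to the CD8+ T cells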
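Incubation: binding step 1.5 h, 37 °C, antibody labelling 20 min, ice; system: murine 2C transgenic CD8+ T lymphocytes; technique: cytometric PE anti-B7-1 and Alexa647 anti-CD8 signals after 1% paraformaldehyde fixation; also added: QL9-charged Drosophila Ld/ICAM-1/B7-1 vesicles; control set: naked versus QL9-loaded vesicles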
DSG3 Ab inh: inhibitors of pemphigus antibody binding to DSG3, primary screen, biochemical, bead-based, flow cytometry, scFv-GFP. DSG3-coupled beads, scFv-anti-DSG3-GFP binding; stronger effect = lower value. hit rate 0.48% among 310,000. binding (percent of control), % at 10 µM. AID 588358, 2011. Desmoglein-3 (Homo sapiens), P32926;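 active = binding more than 3 SD below its plate's average and above zero; inconclusive = below that plate limit but binding exactly zero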
CHT PAM: CHT positive allosteric modulators, primary screen, cell-based, membrane potential dye, choline EC20; B-score at 10 µM; hit rate 0.49% among 310,000; High affinity choline transporter 1 (Homo sapiens), Q9GZV3; CHT-expressing cells; stronger effect = higher value; LV-AA mutant CHT in HEK293 cells;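 active = initial fluorescence not abnormally high and integrated response B-score, plate-corrected, over 3 SD above library mean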
Target sequence (Q9GZV3 whole entry, looked up): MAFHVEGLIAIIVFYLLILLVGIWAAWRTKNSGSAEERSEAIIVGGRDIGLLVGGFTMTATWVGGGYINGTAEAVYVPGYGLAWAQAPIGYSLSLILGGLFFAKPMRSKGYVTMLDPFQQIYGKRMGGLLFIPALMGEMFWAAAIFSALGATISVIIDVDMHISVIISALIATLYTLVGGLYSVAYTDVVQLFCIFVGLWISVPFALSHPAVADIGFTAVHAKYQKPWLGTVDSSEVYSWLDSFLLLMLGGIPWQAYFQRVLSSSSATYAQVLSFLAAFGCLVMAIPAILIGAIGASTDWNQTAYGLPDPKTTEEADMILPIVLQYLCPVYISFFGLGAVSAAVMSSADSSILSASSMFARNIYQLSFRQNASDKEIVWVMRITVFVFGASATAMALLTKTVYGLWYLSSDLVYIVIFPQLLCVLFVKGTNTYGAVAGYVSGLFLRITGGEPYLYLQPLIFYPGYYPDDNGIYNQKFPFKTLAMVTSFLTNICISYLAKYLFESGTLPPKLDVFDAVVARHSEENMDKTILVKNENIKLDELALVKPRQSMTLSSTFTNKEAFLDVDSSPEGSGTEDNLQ
CHT inh: inhibitors of human choline transporter CHT; hit rate 0.86% among 310,000; High affinity choline transporter 1 (Homo sapiens), Q9GZV3; CHT-expressing cells, membrane potential dye, choline response; stronger effect = lower value; B-score at 10 µM;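 active = B-score over 3 SD under the library average, and starting fluorescence ratio not unusually high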;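 note: choline stimulus applied at its EC90 after an EC20 pre-addition; B-score computed on integrated fluorescence ratio after choline addition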
GPR7 antagonist: GPR7 receptor antagonists, primary screen, cell-based, fluorescence, single concentration. GPR7-expressing cells, fluorescence antagonist assay. inhibition, % at 4.4 µM. hit rate 1.1% among 290,000. AID 1861, 2009; in the data active = inhibition above about 16%, passing the limit was not always enough;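 note: cells stimulated with the agonist NPW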
pCIP destab: p/CIP-EGFP fusion destabilizers, primary screen, fluorescence, F442A cells | AID 1984, 2009 | hit rate 0.01% among 290,000 | 16 h | Q05BA5 | decrease of EGFP signal, % at 10 µM;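 active = EGFP signal decrease of at least 30% at 10 µM or well 3 SD below plate mean, unless failing retest; inactive = the rest, including hits failing retest or dose response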
A number is an active result; n = inactive; u = inconclusive; x = not tested or not shown. Sampled rows, rich in hits. Any-hit rate of the full collection: about 2.3%.

SMILES | T cell modulator | DSG3 Ab inh | CHT PAM | CHT inh | GPR7 antagonist | pCIP destab
O=c1cc2oc3cc(O)c(O)cc3c(-c3ccccc3O)c-2cc1O | x | 74 | x | x | n | n
CCOc1ccccc1CNC(=O)CCN1C(=O)COc2ccccc21 | n | n | n | n | n | n
NC(=O)C1(Nc2ccc(-c3ccc(Cl)cc3)cc2)CCCC1 | x | 54 | x | x | x | x
CN(c1ccccc1)S(=O)(=O)c1ccc(C(=O)N2CCc3ccccc3C2)cc1 | n | n | n | n | 20.5 | n
CC(C)C(C(=O)O)N1C(=O)/C(=C/C=C/c2ccco2)SC1=S (centres undefined) | n | 76.4 | n | n | n | n
Cc1cc(C)nc(NC(=O)c2cc([N+](=O)[O-])cc([N+](=O)[O-])c2)n1 | n | x | 7.2 | n | n | n
O=C(COc1ccc(Br)cc1)Nc1ccc2c(c1)C(=O)NC2=O | n | n | n | n | n | n
CCc1nn(CC(=O)NCCc2ccc(S(N)(=O)=O)cc2)c(=O)c2cc3sccc3n12 | n | 82 | n | n | n | n
O=C(CN1C(=O)NC2(CCCCC2)C1=O)Nc1cccc(Cl)c1Cl | n | n | x | x | x | x
S=c1nc2[nH]c3ccccc3c2n[nH]1 | x | n | x | x | x | x
CSc1ccc(C(=O)C2CCCN(C(=O)c3nn(C)c(=O)c4ccccc34)C2)cc1 (centres undefined) | n | n | n | n | n | n
CC(C)(C)N(Cc1ccccc1)C(=O)COC(=O)CCN1C(=O)C2CC=CCC2C1=O (centres undefined) | x | n | x | x | x | x
COc1ccc2sc(N(CCCN(C)C)C(=O)c3nc4ccccc4s3)nc2c1 | n | n | n | n | n | n
CCC(=O)c1ccc(OCC(=O)OCC(=O)N2CCc3ccccc32)cc1 | n | 63 | n | n | x | x
CCOC(=O)Cn1c(=N)n(CCOc2ccc3ccccc3c2)c2ccccc21 | n | n | n | n | 21 | n
COc1cc2ccc(CC(N)=O)cc2cc1OC | x | n | x | x | x | x
Nc1ncnc2c1ncn2[C@@H]1O[C@H](CNCc2ccc(-n3cccn3)cc2)[C@@H](O)[C@H]1O | n | n | x | x | x | x
CN(C)CCOC(=O)NC12CC3CC(CC(C3)C1)C2 | n | x | n | n | n | n
COc1ccccc1CCNC(=O)C(=O)NCC1OCCN1S(=O)(=O)c1ccc(Cl)cc1 (centres undefined) | n | n | n | n | n | n
O=C(CCN1C(=O)c2ccccc2S1(=O)=O)Nc1ccc(F)c(F)c1F | n | n | n | n | x | x
NC(=O)C1CCN(c2nc(-c3cc4ccccc4o3)cs2)CC1 | 78 | n | x | x | x | x
CCn1cc(/C=N\NC(=O)Cc2ccc([N+](=O)[O-])cc2)c(C)n1 | n | n | n | n | n | n
COc1cc(NC(=O)CSc2nnnn2Cc2ccccc2)cc(OC)c1 | n | n | n | n | n | n
CCc1nn(CC(=O)NCCc2ccc(Cl)cc2)c(=O)c2cccn12 | n | n | n | n | n | n
COC(=O)N/N=C/c1cn(Cc2c(Cl)cccc2Cl)c2ccccc12 | n | 81 | n | n | n | n
SMILES | T cell modulator | DSG3 Ab inh | CHT PAM | CHT inh | GPR7 antagonist | pCIP destab
C[C@@H]1CN([C@@H](C)CO)C(=O)CCCn2nncc2CO[C@@H]1CN(C)C(=O)Nc1ccc(N2CCN(C)CC2)cc1 | x | n | x | x | x | x
CC(=O)N1c2ccc(N=Cc3cc(Br)cc(Br)c3O)cc2CC1C (centres undefined) | n | x | n | -5.3 | n | n
CCCCCC(=O)N1C[C@@H](O)[C@H](n2cc(-c3ccc(F)cc3)nn2)C[C@@H]1c1ccc(OC)cc1 | x | 79 | x | x | x | x
CCn1c(=O)c(C(=O)CN2CCN(S(=O)(=O)c3cc(C)ccc3C)CC2)c(N)n(Cc2ccccc2)c1=O | n | 88 | n | n | n | n
COc1ccc(/C=C2\SC(=S)N(NC(=O)c3ccncc3)C2=O)cc1OC | n | x | n | -8 | n | n
O=C(NN1C(=O)/C(=C/c2ccc(O)cc2)SC1=S)c1cccc(O)c1 | n | n | n | -9.4 | n | n
CCCn1c(=O)c2ccccc2n2c(SCC(=O)NCc3cccs3)nnc12 | n | u | n | n | 18 | n
COc1cccc(/C=C2/CCC(CN(C)C)C2=O)c1 (centres undefined) | x | n | x | x | x | x
Cc1ccc(NC(=O)CCC(=O)c2ccccc2)cc1 | x | 71 | x | x | x | x
O=C(Nc1ccnn1C1CCN(C(=O)c2cccnc2)CC1)c1cccc(F)c1 | x | n | x | x | x | x
CN1CCN(c2nc(-c3cc4ccccc4o3)cs2)CC1 | n | n | n | n | n | n
O=C(CSCc1ccc(Cl)cc1)Nc1cc([N+](=O)[O-])ccc1O | n | n | n | -8.15 | n | n
COc1ccccc1C1CC(c2ccc(C)cc2)Nc2ncnn21 (centres undefined) | n | n | n | n | 14 | n
O=C(CSc1nc(O)cc(=O)n1-c1ccccc1)Nc1ccc2c3c(cccc13)CC2 | n | 41 | n | n | n | n
CCN(CC)c1ccc2cc(-c3nnc(-c4ccncc4)o3)c(=O)oc2c1 | x | n | x | x | 41 | n
CCOC(=O)CSc1nc2sc(C)c(C)c2c(=O)n1N | n | 57 | n | n | n | n
CCc1cc2c(=O)oc(-c3ccccc3F)nc2s1 | n | 78.6 | n | n | n | n
O=C(COc1cccc2c1CCN(Cc1ccc(Br)cc1)C2=O)N1CCOCC1 | n | n | n | n | n | n
C/C(=N\Nc1ccc(S(=O)(=O)Nc2ccccc2)cc1[N+](=O)[O-])c1ccc(N2CCOCC2)cc1 | n | 76 | n | n | n | n
COc1ccc(N(C)S(=O)(=O)c2cccc(C(=O)OCC(=O)NCc3ccccc3OC)c2)cc1 | n | n | n | n | 19.2 | n
CCc1nnc(NS(=O)(=O)c2ccc(NC(=O)c3ccc(S(=O)(=O)N(CC)CC)cc3)cc2)s1 | n | n | n | n | n | n
Cc1cccc(NC(=O)c2nc[nH]c2C(=O)NC[C@H](C)O)c1 | x | n | x | x | x | x
Cn1cccc1/C=C1\SC(=Nc2ccc(O)cc2)NC1=O | n | n | n | n | 20.8 | n
CCC(=O)N1CCN(c2ccc(NC(=O)c3ccc4c(c3)OCCO4)cc2)CC1 | n | 75.5 | n | n | n | n
COc1ccc(C2CCc3cc(OC)c(OC)cc3C2NC=O)cc1OC (centres undefined) | x | n | x | x | x | x
COc1cccc(-c2ccc(NC(=O)C3CCCN(Cc4cnn(C(C)C)c4)C3)cc2)c1 (centres undefined) | n | n | n | n | 20.2 | n
COC(=O)C(NC(=O)c1ccc(F)cc1)(Nc1nc(C)cs1)C(F)(F)F (centres undefined) | n | n | n | n | 17 | n
N#Cc1ccc(NC(=O)Nc2ccc(Oc3ccc(NC(=O)Nc4ccc(C#N)cc4)cc3)cc2)cc1 | n | n | n | n | n | n
